Data taken from ChEMBL document CHEMBL1147233, “Chemistry and structure-activity relationship of HIV-1 integrase inhibitor integracide B and related natural products” (J Nat Prod, 2003).

Tests used:
[1] = Inhibition of DNAse
[2] = target: T1, Human immunodeficiency virus type 1 integrase (Human immunodeficiency virus 1, UniProt Q7ZJM1); experiment: Inhibition of recombinant HIV1 integrase using unprocessed donor DNA by coupled assay
How it was run: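 Unprocessed donor DNA and inhibitor incubated with recombinant integrase together for 30 min, then target DNA added; strand-transfer product measured. Final DMSO 10%. IC50 from serial 2-fold dilutions in duplicate or triplicate; values without error limits are the average of these.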

[3] = target: Type II restriction enzyme EcoRI (Escherichia coli, UniProt P00642); experiment: Inhibition of Escherichia coli ECOR1
[4] = target: T1, Human immunodeficiency virus type 1 integrase; experiment: Inhibition of recombinant HIV1 integrase using preprocessed donor DNA treated after washing excess enzyme by strand transfer assay
How it was run: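 Integrase preincubated with preprocessed donor DNA, unbound enzyme washed off, then target DNA and inhibitor added together. Strand transfer product measured. Final DMSO 10%. IC50 from serial 2-fold dilutions run in duplicate or triplicate; values without error limits are the average of these.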

T1 sequence (Q7ZJM1 whole entry): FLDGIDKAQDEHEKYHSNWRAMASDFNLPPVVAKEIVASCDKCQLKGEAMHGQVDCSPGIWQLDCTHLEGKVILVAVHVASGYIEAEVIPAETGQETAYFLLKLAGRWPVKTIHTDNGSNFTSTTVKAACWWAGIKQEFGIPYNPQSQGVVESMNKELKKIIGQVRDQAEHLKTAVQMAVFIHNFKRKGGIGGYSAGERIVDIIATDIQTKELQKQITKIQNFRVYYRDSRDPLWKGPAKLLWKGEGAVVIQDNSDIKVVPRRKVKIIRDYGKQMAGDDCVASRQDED
Chain of Type II restriction enzyme EcoRI (P00642 whole entry): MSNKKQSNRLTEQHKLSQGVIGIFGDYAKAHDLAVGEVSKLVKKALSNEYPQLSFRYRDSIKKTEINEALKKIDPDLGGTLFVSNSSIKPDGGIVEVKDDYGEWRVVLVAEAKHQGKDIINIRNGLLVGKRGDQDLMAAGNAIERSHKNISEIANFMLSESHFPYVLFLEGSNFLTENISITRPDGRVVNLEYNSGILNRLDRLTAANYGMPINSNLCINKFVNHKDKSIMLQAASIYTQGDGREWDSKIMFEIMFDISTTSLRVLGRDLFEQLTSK

Compound | IC50 [1] [µM] | IC50 [2] [µM] | IC50 [3] [µM] | IC50 [4] [µM]
C=C(CC[C@@H](C)[C@H]1CC=C2C3=C([C@@H](O)[C@H](OC(C)=O)[C@@]21C)[C@@]1(C)C[C@@H](OC(=O)CN)[C@H](OC(=O)CN)C(C)(C)[C@@H]1CC3)C(C)C | 47 | 1.7 | > 50 | 11.5
C=C(CC[C@@H](C)[C@H]1CC=C2C3=C([C@@H](O)[C@H](OC(C)=O)[C@@]21C)[C@@]1(C)C[C@H]2OC(C)(C)O[C@@H]2C(C)(C)[C@@H]1CC3)C(C)C | > 50 | > 50 | > 50 | > 50
C=C(CC[C@@H](C)[C@H]1C[C@H](OC)c2c3c(cc(C)c21)[C@@]1(C)C[C@@H](O)[C@H](O)C(C)(C)[C@@H]1CC3)C(C)C | > 50 | 50 | > 50 | > 100
C=C(CC[C@@H](C)[C@H]1C[C@@H](OC)c2c3c(cc(C)c21)[C@@]1(C)C[C@@H](O)[C@H](O)C(C)(C)[C@@H]1CC3)C(C)C | > 50 | 50 | > 50 | > 100
C=C(CC[C@@H](C)[C@H]1CC(=O)C2=C3CC[C@H]4C(C)(C)[C@@H](O)[C@H](O)C[C@]4(C)C3=C[C@H](OC(C)=O)[C@@]21C)C(C)C | > 50 | 25 | > 50 | 40
C=C(CC[C@@H](C)[C@H]1CC=C2C3=C([C@@H](O)[C@H](OC(C)=O)[C@@]21C)[C@@]1(C)C[C@@H]2O[C@@H]2C(C)(C)[C@@H]1CC3)C(C)C | > 50 | > 50 | > 50 | > 50
COC(=O)C[C@@](C)(O)CC(=O)O[C@@H]1C[C@]2(C)C3=C(CC[C@H]2C(C)(C)C1=O)[C@]1(C)CC[C@H]([C@H](C)CCC(O)C(C)(C)O)[C@@]1(C)CC3 (stereo not given in full) | > 50 | 70 | > 50 | > 100
C=C(CC[C@@H](C)[C@H]1CC=C2C3=C([C@@H](O)[C@H](OC(C)=O)[C@@]21C)[C@@]1(C)C[C@@H](OC(=O)CN)[C@H](O)C(C)(C)[C@@H]1CC3)C(C)C | > 50 | 23 | > 50 | > 50
C=C(CC[C@@H](C)[C@H]1CC=C2C3=C([C@@H](O)[C@H](OC(C)=O)[C@@]21C)[C@@]1(C)C[C@@H](OCOC)[C@H](O)C(C)(C)[C@@H]1CC3)C(C)C | > 50 | > 80 | > 50 | > 80
C=C(CC[C@@H](C)[C@H]1CC=C2C3=C([C@@H](O)[C@H](OC(C)=O)[C@@]21C)[C@@]1(C)C[C@@H](O)[C@H](OCOC)C(C)(C)[C@@H]1CC3)C(C)C | > 50 | > 80 | > 50 | > 80
C=C(CC[C@@H](C)[C@H]1CC=C2C3=C([C@@H](O)[C@H](OC(C)=O)[C@@]21C)[C@@]1(C)C[C@@H](OC(=O)CCC(=O)NO)[C@H](O)C(C)(C)[C@@H]1CC3)C(C)C | > 50 | 8 | > 50 | > 50
C=C(CC[C@@H](C)[C@H]1CC=C2C3=C([C@@H](O)[C@H](OC(C)=O)[C@@]21C)[C@@]1(C)C[C@@H](O)[C@H](OC(=O)c2ccccc2)C(C)(C)[C@@H]1CC3)C(C)C | > 50 | > 80 | > 50 | > 80
C=C(CC[C@@H](C)[C@H]1CC=C2C3=C([C@@H](OC(C)=O)[C@H](OC(C)=O)[C@@]21C)[C@@]1(C)C[C@@H](OC(C)=O)[C@H](OC(C)=O)C(C)(C)[C@@H]1CC3)C(C)C | > 50 | > 50 | > 50 | > 50
C=C(CC[C@@H](C)[C@H]1CC=C2C3=C([C@@H](O)[C@H](OC(C)=O)[C@@]21C)[C@@]1(C)C[C@@H](OC(=O)c2ccccc2)[C@H](O)C(C)(C)[C@@H]1CC3)C(C)C | > 50 | > 80 | > 50 | > 80
C=C(CC[C@@H](C)[C@H]1CC=C2C3=C([C@@H](O)[C@H](OC(C)=O)[C@@]21C)[C@@]1(C)C[C@@H](OCOC)[C@H](OCOC)C(C)(C)[C@@H]1CC3)C(C)C | > 50 | > 80 | > 50 | > 80
C=C(CC[C@@H](C)[C@H]1CC=C2C3=C([C@@H](O)[C@H](O)[C@@]21C)[C@@]1(C)C[C@@H](O)[C@H](O)C(C)(C)[C@@H]1CC3)C(C)C | > 50 | 48 | > 50 | > 50

The next lines start with the values.

IC50 [1] [µM] | IC50 [2] [µM] | IC50 [3] [µM] | IC50 [4] [µM] | Compound
> 50 | > 50 | > 50 | > 50 | C=C(CC[C@@H](C)[C@H]1CC=C2C3=C([C@@H](O)[C@H](OC(C)=O)[C@@]21C)[C@@]1(C)C[C@@H](OC(=O)CCC(=O)OC)[C@H](O)C(C)(C)[C@@H]1CC3)C(C)C
> 50 | > 50 | > 50 | > 50 | C=C(CC[C@@H](C)[C@H]1CC=C2C3=C([C@@H](O)[C@H](OC(C)=O)[C@@]21C)[C@@]1(C)C[C@@H](OC(=O)CNC(=O)OCC2c4ccccc4-c4ccccc42)[C@H](O)C(C)(C)[C@@H]1CC3)C(C)C
> 50 | > 50 | > 50 | > 50 | C=C(CC[C@@H](C)[C@H]1CC=C2C3=C([C@@H](O)[C@H](OC(C)=O)[C@@]21C)[C@@]1(C)C[C@@H](OC(=O)CNC(=O)OCC2c4ccccc4-c4ccccc42)[C@H](OC(=O)CNC(=O)OCC2c4ccccc4-c4ccccc42)C(C)(C)[C@@H]1CC3)C(C)C
> 50 | > 50 | > 50 | > 50 | C=C(CC[C@@H](C)[C@H]1CC=C2C3=C([C@@H](O)[C@H](OC(C)=O)[C@@]21C)[C@@]1(C)C[C@@H](OC(=O)CNC(=O)OC(C)(C)C)[C@H](OC(=O)CNC(=O)OC(C)(C)C)C(C)(C)[C@@H]1CC3)C(C)C
> 50 | > 50 | > 50 | > 50 | C=C(CC[C@@H](C)[C@H]1CC=C2C3=C([C@@H](O)[C@H](OC(C)=O)[C@@]21C)[C@@]1(C)C[C@@H](O)[C@H](OC(=O)CCC(=O)OC)C(C)(C)[C@@H]1CC3)C(C)C
> 50 | > 69 | > 50 | > 69 | C=C(CC[C@@H](C)[C@H]1CC=C2C3=C([C@@H](O)[C@H](OC(C)=O)[C@@]21C)[C@@]1(C)C[C@@H](OC(=O)c2ccccc2)[C@H](OC(=O)c2ccccc2)C(C)(C)[C@@H]1CC3)C(C)C
> 50 | 3.1 | > 50 | 4.8 | C=C(CC[C@@H](C)[C@H]1CC=C2C3=C([C@@H](O)[C@H](OC(C)=O)[C@@]21C)[C@@]1(C)CC[C@H](OS(=O)(=O)O)C(C)(C)[C@@H]1CC3)C(C)C
> 50 | > 50 | > 50 | > 50 | C=C(CC[C@@H](C)[C@H]1CC=C2C3=C([C@@H](O)[C@H](OC(C)=O)[C@@]21C)[C@@]1(C)C[C@@H](OC(=O)CNC(=O)OC(C)(C)C)[C@H](O)C(C)(C)[C@@H]1CC3)C(C)C
> 50 | 75 | > 50 | > 100 | C=C(CC[C@@H](C)[C@H]1CC=C2C3=C(C(=O)[C@H](OC(C)=O)[C@@]21C)[C@@]1(C)C[C@@H](O)[C@H](O)C(C)(C)[C@@H]1CC3)C(C)C
